Assay [1] has as its target T1, GABA-A receptor; alpha-3/beta-3/gamma-2 (Homo sapiens, UniProt P18507+P28472+P34903).
T1 sequence (P18507 whole entry): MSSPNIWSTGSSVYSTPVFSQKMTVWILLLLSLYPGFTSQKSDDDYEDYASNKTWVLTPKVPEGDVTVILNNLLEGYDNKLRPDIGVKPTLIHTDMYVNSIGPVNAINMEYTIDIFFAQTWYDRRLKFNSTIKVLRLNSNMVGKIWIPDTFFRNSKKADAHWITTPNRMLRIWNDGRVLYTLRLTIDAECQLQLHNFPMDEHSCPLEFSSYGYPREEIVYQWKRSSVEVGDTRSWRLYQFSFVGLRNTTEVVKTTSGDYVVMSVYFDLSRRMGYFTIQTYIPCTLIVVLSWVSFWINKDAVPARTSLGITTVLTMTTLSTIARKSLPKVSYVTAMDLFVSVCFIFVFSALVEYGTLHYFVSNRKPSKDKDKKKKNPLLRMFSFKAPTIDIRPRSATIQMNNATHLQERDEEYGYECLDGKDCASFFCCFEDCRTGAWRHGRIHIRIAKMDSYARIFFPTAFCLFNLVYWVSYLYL
T1 sequence (P28472 whole entry): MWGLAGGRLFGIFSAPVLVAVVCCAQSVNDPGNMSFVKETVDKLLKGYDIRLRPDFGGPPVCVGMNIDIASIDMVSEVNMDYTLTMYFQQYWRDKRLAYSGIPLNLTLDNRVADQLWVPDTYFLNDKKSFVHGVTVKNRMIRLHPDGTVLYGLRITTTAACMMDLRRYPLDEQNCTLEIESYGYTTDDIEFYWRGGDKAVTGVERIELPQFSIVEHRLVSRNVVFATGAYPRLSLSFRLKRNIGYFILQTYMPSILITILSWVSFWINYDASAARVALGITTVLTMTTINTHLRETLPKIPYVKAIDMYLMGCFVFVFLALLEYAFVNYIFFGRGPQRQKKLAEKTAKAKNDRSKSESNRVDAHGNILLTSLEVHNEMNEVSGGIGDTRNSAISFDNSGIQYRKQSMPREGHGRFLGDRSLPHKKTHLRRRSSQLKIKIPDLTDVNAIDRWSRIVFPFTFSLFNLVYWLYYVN
T1 sequence (P34903 whole entry): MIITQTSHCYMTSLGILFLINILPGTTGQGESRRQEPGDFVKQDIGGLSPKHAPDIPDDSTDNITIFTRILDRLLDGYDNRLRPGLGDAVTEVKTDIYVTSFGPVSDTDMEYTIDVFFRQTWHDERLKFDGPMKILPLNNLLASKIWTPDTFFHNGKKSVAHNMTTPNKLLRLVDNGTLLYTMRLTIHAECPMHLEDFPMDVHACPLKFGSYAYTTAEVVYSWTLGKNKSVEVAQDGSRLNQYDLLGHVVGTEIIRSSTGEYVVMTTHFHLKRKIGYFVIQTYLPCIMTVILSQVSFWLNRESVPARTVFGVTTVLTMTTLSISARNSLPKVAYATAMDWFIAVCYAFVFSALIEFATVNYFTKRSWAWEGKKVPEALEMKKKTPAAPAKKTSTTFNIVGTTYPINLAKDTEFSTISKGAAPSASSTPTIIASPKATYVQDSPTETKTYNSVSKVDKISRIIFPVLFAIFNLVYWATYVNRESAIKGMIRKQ
The experiment in a line: Displacement of [3H]-Ro- 15-1788 binding from human recombinant Gamma-aminobutyric acid A receptor alpha-3-beta-3-gamma-2 expressed in mouse fibroblast L(tk-) cells (30 min at 24 degrees C, pH 7.4). Format: cell-based. A digest of the protocol:
(§1)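 Membranes from L(tk-) cells stably expressing human α1, α3 or α5 β3γ2 in 50 mM Tris pH 7.4. [3H]Ro15-1788 at 1.8 nM final, 30 min at 24 °C. Nonspecific binding set with 10 µM flunitrazepam, total binding in 0.1% DMSO. Filtration, scintillation counting. Ki is mean ± SEM of ≥3 independent determinations.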

Assay [2] has as its target T2, GABA-A receptor; alpha-1/beta-3/gamma-2 (Homo sapiens, UniProt P14867+P18507+P28472).
T2 sequence (P14867 whole entry): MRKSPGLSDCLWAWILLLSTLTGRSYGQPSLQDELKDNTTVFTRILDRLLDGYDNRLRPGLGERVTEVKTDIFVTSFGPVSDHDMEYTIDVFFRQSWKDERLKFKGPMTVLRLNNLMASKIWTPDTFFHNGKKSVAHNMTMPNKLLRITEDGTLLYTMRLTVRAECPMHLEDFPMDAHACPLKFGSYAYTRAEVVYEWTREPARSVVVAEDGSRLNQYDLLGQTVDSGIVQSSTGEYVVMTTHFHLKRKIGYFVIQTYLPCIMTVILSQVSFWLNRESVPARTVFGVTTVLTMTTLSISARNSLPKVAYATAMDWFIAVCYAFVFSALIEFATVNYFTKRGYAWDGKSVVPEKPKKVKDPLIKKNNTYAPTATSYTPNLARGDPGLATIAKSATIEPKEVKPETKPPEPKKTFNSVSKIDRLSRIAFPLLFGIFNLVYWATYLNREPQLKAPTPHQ
T2 sequence (P18507 whole entry): T1 sequence (P18507 whole entry)
T2 sequence (P28472 whole entry): T1 sequence (P28472 whole entry)
The assay is described as follows: Negative logarithm of effective concentration against GABA-A alpha-1-beta-3-gamma-2 receptor. Format: protein-complex assay. In a few lines:
(§2)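 Whole-cell patch clamp of L(tk-) cells stably expressing human α1, α3 or α5 β3γ2s, perfused with bicarbonate saline pH 7.2, CsCl pipette solution pH 7.3. Drugs applied by double-barrelled pipette; GABA in 5 s pulses at 30 s intervals. Modulation measured against a GABA EC20 set for each cell; curves fitted to a Hill equation.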

The target in assay [3] is T2, GABA-A receptor; alpha-1/beta-3/gamma-2. The assay is described as follows: Displacement of [3H]-Ro- 15-1788 binding from human recombinant Gamma-aminobutyric acid A receptor alpha-1-beta-3-gamma-2 expressed in mouse fibroblast L(tk-) cells (30 min at 24 degrees C, pH 7.4). Type of assay: cell-based. In a few lines:
as §1
On the technique in general: Loss of bound radioactivity is the signal in a displacement assay; it reports binding, not function.

The target in assay [4] is GABA-A receptor; alpha-1/beta-3/gamma-2 (Homo sapiens) (UniProt P14867+P18507+P28472). The experiment in a line: Maximum inhibition of GABA EC20 response at GABA-A receptor alpha-1-beta-3-gamma-2, n=4. Format: protein-complex assay. In a few lines:
as §2

The values that follow come from ChEMBL document CHEMBL1141088, “A new pyridazine series of GABAA alpha5 ligands” (J Med Chem, 2005).

pEC50, pKi: −log10 of the molar value.

In the case of `N#Cc1cccc(-c2cnnc(-c3ccccc3)c2)c1`, the negative logarithm of the Ki (pKi) is 7.85 in assay [1] and 8.15 in assay [3]. For the same molecule, the pEC50 in assay [2] was 8.53. Also, the Maximum inhibition in assay [4] was -23%.

One may read the pKi as −log10 of the Ki, conventionally taken in molar units. What is called pEC50 is the EC50 on a negative log10 scale, so that one unit is a factor of ten. A higher pEC50 goes with a low EC50.
